Measured values: ChEMBL document CHEMBL5500387, “Design, synthesis of combretastatin A-4 piperazine derivatives as potential antitumor agents by inhibiting tubulin polymerization and inducing autophagy in HCT116 cells” (Eur J Med Chem, 2024)

Legend:
A549 [1] = assay: Induction of apoptosis in human A549 cells assessed as dead cells at 0.2 uM measured after 24 hrs by Annexin V-APC/PI staining based flow cytometry analysis (reference value: 0.50%); format: functional
A549 [2] = assay: Induction of cell cycle arrest in human A549 cells assessed as accumulation of cells at S phase at 0.1 uM measured after 24 hrs by PI/RNase staining based analysis (reference value: 24.95%); format: functional
HCT-116 [3] = assay: Antitumor activity against human HCT-116 cells xenografted in female BALB/c nude mouse assessed as tumor growth inhibition at 20 mg/kg, ip administered every 2 days for 20 days by vernier caliper relative to control; format: functional; details: HCT-116, 480 h, time 20 day, read-out: TGI
Method in brief: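 HCT116 cells (5×10^7/0.2 mL/mouse) injected subcutaneously beside the right forelimb of 5-week-old female BALB/c nude mice. At 100 mm³ tumour volume, mice randomised by weight and tumour size into four groups of ten. Saline vehicle control ip. Dosing for 20 days, then euthanasia and tumour weighing. Caliper diameters used; volume = W²×L/2.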

HCT-116 [4] = assay: Induction of autophagy in human HCT-116 cells assessed as downregulation of p62 protein level measured after 24 hrs by Western blot analysis; format: functional, cell-based; details: dose 0.1-0.3 µM
Method in brief: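 HCT116 cells exposed for 24 h to 0.1, 0.2 or 0.3 μM. Lysed on ice and protein measured by BCA. […] Milk-blocked, probed with anti-LC3A/B or anti-phospho-SQSTM1/p62 (1:1000) plus β-actin, then HRP anti-rabbit and chemiluminescence. Bands normalised to control set to 1. Three independent experiments.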

HCT-116 [5] = assay: Induction of cell cycle arrest in human HCT-116 cells assessed as accumulation of cells at S phase at 0.3 uM measured after 24 hrs by PI/RNase staining based flow cytometry analysis (reference value: 38.29%); format: functional

## COc1ccc(/C=C(/C(=O)N2CCN(c3ccc(C)cc3)CC2)c2cc(OC)c(OC)c(OC)c2)cc1O
A549 [1]
  Activity: 1.05%
A549 [2]
  Activity: 24.95%
HCT-116 [3]
  inhibition in vivo at 20 mg/kg: 1.48%
HCT-116 [4]
  Activity: Dose-Dependent Effect
HCT-116 [5]
  Activity: 6.31%
